Measured values reported in ChEMBL document CHEMBL4261552, “4-Hydroxy-N-[3,5-bis(trifluoromethyl)phenyl]-1,2,5-thiadiazole-3-carboxamide: a novel inhibitor of the canonical NF-κB cascade” (Medchemcomm, 2017).
Calls of active or inactive are those of the source. No cut-off for these calls is given here.

Assays:
Homo sapiens = species: Homo sapiens; assay: Inhibition of canonical NF-kB signaling pathway in human THP1 cells assessed as reduction in LPS-induced IkBalpha degradation preincubated for 60 mins followed by LPS addition measured after 30 mins by immunoblot analysis; assay type: cell-based
Outline: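 THP-1 cells in RPMI-1640 with 10% FBS. Cells exposed 60 min to compound, then 30 min to LPS 1 µg/mL. Lysates immunoblotted at 20 µg/lane for IκBα and β-actin, with ECL detection. Band signals normalized as % of control; apparent IC50 by non-linear regression; mean ± SD of three independent experiments.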

Jurkat = assay: Inhibition of TNFalpha-activated canonical NF-kB signaling pathway in human Jurkat cells assessed as residual activity at 1 uM after 6 hrs by luciferase reporter gene assay relative to control; assay type: cell-based
Outline: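 Jurkat cells nucleofected with 3 µg of NF-κB-RE firefly luciferase and TK-Renilla plasmids (10:1), then cultured 24 h at 37 °C. Compound added for a further 6 h, with TNFα in the last 20 min. Firefly luminescence normalized to Renilla and expressed as % of DMSO+TNFα control; mean ± SD of three experiments.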

[1] = biological target: T1, Inhibitor of nuclear factor kappa-B kinase subunit beta (Homo sapiens, UniProt O14920); assay: Inhibition of human IKKbeta using ERLLDDRHDSGLDSMKDEE as substrate after 60 mins in presence of ATP by ADP-Glo kinase assay
T1 sequence (O14920 whole entry): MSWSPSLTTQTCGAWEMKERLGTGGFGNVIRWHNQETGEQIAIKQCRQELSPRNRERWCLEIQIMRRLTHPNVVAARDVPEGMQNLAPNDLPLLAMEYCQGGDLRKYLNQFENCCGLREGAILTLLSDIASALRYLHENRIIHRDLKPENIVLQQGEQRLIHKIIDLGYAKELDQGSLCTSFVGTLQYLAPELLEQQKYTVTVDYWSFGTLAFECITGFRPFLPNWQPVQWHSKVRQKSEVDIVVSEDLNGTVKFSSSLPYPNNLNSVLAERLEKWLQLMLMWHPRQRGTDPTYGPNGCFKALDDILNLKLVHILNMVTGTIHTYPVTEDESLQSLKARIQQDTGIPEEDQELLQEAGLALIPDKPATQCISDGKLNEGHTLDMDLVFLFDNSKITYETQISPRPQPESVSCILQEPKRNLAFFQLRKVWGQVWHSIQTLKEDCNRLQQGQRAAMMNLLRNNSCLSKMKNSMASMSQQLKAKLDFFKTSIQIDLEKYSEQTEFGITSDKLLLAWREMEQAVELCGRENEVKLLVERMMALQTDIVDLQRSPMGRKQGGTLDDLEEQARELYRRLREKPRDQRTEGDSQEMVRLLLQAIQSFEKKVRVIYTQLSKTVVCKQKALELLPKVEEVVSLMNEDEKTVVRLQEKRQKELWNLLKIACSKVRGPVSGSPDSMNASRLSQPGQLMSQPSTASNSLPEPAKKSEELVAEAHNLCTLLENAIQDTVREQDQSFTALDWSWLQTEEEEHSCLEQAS

[2] = biological target: T2, Inhibitor of nuclear factor kappa-B kinase subunit alpha (Homo sapiens) (UniProt O15111); assay: Inhibition of human IKKalpha at 100 uM using ERLLDDRHDSGLDSMKDEE as substrate after 60 mins in presence of ATP by ADP-Glo kinase assay relative to control
T2 sequence (whole entry): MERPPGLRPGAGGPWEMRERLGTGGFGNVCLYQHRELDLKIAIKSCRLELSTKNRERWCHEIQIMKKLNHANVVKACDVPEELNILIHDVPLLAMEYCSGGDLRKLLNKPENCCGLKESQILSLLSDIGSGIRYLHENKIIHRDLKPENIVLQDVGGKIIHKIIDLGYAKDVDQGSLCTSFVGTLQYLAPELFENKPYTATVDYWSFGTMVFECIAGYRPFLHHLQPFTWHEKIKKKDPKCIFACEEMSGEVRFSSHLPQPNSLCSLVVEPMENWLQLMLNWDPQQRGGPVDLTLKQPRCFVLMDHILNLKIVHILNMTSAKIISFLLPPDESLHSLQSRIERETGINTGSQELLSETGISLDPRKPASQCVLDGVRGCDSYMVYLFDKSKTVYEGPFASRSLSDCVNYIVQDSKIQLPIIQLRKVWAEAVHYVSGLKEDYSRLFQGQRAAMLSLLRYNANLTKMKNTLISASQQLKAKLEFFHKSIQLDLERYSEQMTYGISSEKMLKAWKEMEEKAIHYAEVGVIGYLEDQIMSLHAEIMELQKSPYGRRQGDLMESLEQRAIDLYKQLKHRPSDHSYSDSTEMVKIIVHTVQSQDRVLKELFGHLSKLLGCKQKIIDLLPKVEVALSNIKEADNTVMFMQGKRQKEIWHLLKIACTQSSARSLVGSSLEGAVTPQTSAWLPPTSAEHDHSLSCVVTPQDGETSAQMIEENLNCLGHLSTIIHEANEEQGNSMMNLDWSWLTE

MDA-MB-231 [3] = assay: Inhibition of constitutively activated canonical NF-kB signaling pathway in human MDA-MB-231 cells assessed as residual activity at 10 uM after 6 hrs by luciferase reporter gene assay relative to control; assay type: cell-based
Outline: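 MDA-MB-231 cells (constitutive NF-κB) nucleofected with 3 µg of NF-κB-RE firefly luciferase plus TK-Renilla plasmids (10:1), then cultured 24 h. Compound added for a further 6 h or 24 h, without stimulus. Firefly/Renilla ratio expressed as % of DMSO-treated control; mean ± SD of three independent experiments.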

MDA-MB-231 [4] = assay: Antiproliferative activity against human MDA-MB-231 cells assessed as DNA content after 72 hrs by Hoechst 33258 staining based fluorescence assay; assay type: functional, cell-based; details: MDA-MB-231, 72 h
Outline: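 MDA-MB-231 cells (5 x 10³/well) grown in DMEM with 10% FBS and exposed to 0.001 - 200 µM compound or DMSO vehicle for 72 h. Cells were washed with PBS and lysed in 0.02% SDS in SSC buffer for 1 h at 37 °C. Hoechst 33258 (1 µg/mL) was then added and fluorescence read at ex 355/em 460 nm. IC50 taken by nonlinear regression; mean ± SD of three independent experiments.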

[5] = biological target: Mitogen-activated protein kinase kinase kinase 14 (Homo sapiens, UniProt Q99558); assay: Inhibition of human NIK using AKDVDQGSLCTSFVGTLQY as substrate after 60 mins in presence of ATP by ADP-Glo kinase assay
Sequence of Mitogen-activated protein kinase kinase kinase 14 (Q99558 whole entry): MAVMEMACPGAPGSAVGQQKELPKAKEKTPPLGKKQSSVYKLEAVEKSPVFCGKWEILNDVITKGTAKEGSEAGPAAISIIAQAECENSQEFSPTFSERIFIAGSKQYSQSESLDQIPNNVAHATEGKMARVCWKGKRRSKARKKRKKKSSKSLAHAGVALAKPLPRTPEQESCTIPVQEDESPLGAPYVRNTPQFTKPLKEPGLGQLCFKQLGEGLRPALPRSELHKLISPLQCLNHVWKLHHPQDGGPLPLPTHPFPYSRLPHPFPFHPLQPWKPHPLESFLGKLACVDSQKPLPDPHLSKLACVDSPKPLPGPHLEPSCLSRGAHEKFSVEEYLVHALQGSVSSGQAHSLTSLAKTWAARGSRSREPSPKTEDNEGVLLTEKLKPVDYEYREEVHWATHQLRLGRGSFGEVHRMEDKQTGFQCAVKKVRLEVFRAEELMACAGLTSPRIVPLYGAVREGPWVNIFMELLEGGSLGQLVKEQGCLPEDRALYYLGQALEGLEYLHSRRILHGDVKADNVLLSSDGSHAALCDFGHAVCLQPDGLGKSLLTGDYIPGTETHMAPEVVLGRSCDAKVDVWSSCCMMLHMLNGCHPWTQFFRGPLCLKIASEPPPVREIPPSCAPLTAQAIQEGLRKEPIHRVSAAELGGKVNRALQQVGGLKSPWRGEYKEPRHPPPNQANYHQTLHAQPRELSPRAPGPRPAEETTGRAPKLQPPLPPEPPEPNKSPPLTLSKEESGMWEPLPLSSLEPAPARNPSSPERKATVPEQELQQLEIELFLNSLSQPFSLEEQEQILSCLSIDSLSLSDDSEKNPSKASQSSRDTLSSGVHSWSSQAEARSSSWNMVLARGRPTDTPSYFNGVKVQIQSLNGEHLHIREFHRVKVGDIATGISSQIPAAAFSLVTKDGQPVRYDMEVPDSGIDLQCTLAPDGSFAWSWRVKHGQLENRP

[6] = biological target: Inhibitor of NF-kappa-B kinase (IKK) (Homo sapiens) (UniProt O14920+O15111+Q9Y6K9); assay: Inhibition of IKKbeta/IKKalpha/NEMO complex immunoprecipated from TNFalpha-stimulated human Jurkat cells at 100 uM relative to control
[7] = biological target: T2, Inhibitor of nuclear factor kappa-B kinase subunit alpha (Homo sapiens); assay: Induction of IKKalpha phosphorylation at S176/180 residues in TNFalpha-stimulated human Jurkat cells at 10 uM preincubated for 60 mins followed by TNFalpha-stimulation for 20 mins by immunoblot analysis; assay type: cell-based
Outline: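 Jurkat E6.1 cells in X-VIVO 15 with 10% FBS, passages 5–10, were pretreated 60 min with 10 µM compound (DMSO vehicle), then stimulated 20 min with TNFα 15 ng/mL. Lysates were made with protease and phosphatase inhibitors, 20 µg/lane was run on 12% SDS-PAGE, and IKKα/IKKβ phosphorylation was detected by immunoblot with ECL. Three independent experiments were run.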

In the case of O=C(Nc1cc(C(F)(F)F)cc(C(F)(F)F)c1)c1nsnc1O, the inhibition (Homo sapiens) is reported as “Dose-dependent effect”, the Activity (Jurkat) is reported as 15.9% and the IC50 [1] is reported as greater than 100 µM. The inhibition [2] was 25.2%, the Activity (MDA-MB-231 [3]) was 96.1% and the IC50 (MDA-MB-231 [4]) was 1.29 µM. The IC50 [5] was greater than 100 µM.

With O=C(Nc1cc(C(F)(F)F)cc(C(F)(F)F)c1)c1cc(Cl)ccc1O [IMD-0354] the Activity (Jurkat) was 23.5%, the IC50 [1] was greater than 100 µM and the inhibition [2] was 3.45%. It also gave an Activity (MDA-MB-231 [3]) of 99%, an inhibition [6] of 40% and an IC50 (MDA-MB-231 [4]) of 0.64 µM. The IC50 [5] was greater than 100 µM and the Activity [7] was “Active”.
